Laboratory results reported in ChEMBL document CHEMBL1671761, “Preclinical characterization of BI 201335, a C-terminal carboxylic acid inhibitor of the hepatitis C virus NS3-NS4A protease” (Antimicrob Agents Chemother, 2010).

Assays:
[1] = molecular target: 5-hydroxytryptamine receptor 2A (Rattus norvegicus) (UniProt P14842); assay: Inhibition of rat 5-HT2A receptor at 10 uM
[2] = AUC in monkey at 5 mg/kg, po; format: ADME, organism-based, Macaca mulatta; set-up: dose 5 mg/kg, route oral; conditions: rhesus monkey, plasma
In short: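 Single oral dose of 5 mg/kg in 0.5% Methocel with 0.3% Tween 80 (10 ml/kg) to fasted male animals: Sprague-Dawley rats (275-300 g, overnight fast with 10% dextrose water), rhesus monkeys, beagle dogs. Rat blood from cannulated carotid at 0-8 h, pooled from 3 rats per time point; monkey/dog n=3. Plasma solid-phase extracted, LC-MS/MS at m/z 869.3; noncompartmental analysis.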

[3] = molecular target: Matrix metalloproteinase-14 (Homo sapiens) (UniProt P50281); assay: Inhibition of human MMP-14 at 10 uM
[4] = molecular target: Collagenase 3 (Homo sapiens) (UniProt P45452); assay: Inhibition of human MMP-13 at 10 uM
Caspase-6 (Homo sapiens) = Caspase-6 (Homo sapiens) (UniProt P55212); assay: Inhibition of human caspase-6 at 10 uM
Sequence of Caspase-6 (Homo sapiens) (P55212 24-179 limits assumed): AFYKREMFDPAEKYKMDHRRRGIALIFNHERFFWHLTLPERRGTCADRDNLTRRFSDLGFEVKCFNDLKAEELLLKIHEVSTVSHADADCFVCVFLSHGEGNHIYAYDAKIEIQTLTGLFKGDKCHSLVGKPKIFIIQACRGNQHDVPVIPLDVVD
Sequence of Caspase-6 (Homo sapiens) (P55212 194-293 limits assumed): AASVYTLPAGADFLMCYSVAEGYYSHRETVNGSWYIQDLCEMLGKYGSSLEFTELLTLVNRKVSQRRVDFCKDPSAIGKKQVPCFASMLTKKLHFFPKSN

Homo sapiens [5] = organism: Homo sapiens; assay: Inhibition of human chymotrypsin at 10 uM
[6] = molecular target: Calpain-1 catalytic subunit (Homo sapiens) (UniProt P07384); assay: Inhibition of human calpain-1 at 10 uM
Sequence of Calpain-1 catalytic subunit (Homo sapiens) (P07384 whole entry): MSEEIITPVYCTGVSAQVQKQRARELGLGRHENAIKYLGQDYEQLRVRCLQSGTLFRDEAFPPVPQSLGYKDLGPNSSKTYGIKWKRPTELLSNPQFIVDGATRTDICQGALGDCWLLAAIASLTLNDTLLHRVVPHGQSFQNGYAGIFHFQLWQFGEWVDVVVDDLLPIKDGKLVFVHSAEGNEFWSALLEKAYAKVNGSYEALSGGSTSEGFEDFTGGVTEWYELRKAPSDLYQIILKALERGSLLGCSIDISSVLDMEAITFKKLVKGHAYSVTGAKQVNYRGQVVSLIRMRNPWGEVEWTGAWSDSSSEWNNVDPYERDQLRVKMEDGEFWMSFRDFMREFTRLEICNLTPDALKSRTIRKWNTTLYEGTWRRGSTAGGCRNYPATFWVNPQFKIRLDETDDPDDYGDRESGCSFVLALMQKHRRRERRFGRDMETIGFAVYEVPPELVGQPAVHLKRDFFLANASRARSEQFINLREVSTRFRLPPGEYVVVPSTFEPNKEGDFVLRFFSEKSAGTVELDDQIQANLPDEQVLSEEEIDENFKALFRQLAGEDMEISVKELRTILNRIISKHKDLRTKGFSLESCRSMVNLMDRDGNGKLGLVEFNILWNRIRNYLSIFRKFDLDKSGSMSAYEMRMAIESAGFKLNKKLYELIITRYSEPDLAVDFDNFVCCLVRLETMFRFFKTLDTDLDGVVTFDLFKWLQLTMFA

Rattus norvegicus [7] = organism: Rattus norvegicus; assay: Inhibition of rat GABA-A receptor, chloride channel at 10 uM
[8] = molecular target: Stromelysin-1 (Homo sapiens) (UniProt P08254); assay: Inhibition of human MMP-3 at 10 uM
Sequence of Stromelysin-1 (Homo sapiens) (P08254 100-477 limits assumed): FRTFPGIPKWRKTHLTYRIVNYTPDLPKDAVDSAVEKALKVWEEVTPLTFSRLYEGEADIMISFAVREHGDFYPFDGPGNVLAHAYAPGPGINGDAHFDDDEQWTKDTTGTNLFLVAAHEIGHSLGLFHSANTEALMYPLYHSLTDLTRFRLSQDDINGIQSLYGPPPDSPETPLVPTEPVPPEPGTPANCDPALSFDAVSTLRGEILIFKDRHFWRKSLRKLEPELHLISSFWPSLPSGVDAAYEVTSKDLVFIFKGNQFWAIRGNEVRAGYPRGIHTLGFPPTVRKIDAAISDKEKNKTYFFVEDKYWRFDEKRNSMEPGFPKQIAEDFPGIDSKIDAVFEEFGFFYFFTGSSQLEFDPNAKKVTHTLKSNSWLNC

Rattus norvegicus [9] = organism: Rattus norvegicus; assay: Inhibition of rat GABA-A receptor, benzodiazepine central at 10 uM
[10] = molecular target: Glutamate receptor ionotropic, delta-1 (Rattus norvegicus) (UniProt Q62640); assay: Inhibition of rat glutamate receptor at 10 uM
[11] = molecular target: Pro-cathepsin H (Homo sapiens) (UniProt P09668); assay: Inhibition of human cathepsin H at 10 uM
Sequence of Pro-cathepsin H (Homo sapiens) (P09668 116-335 limits assumed, other chains not shown): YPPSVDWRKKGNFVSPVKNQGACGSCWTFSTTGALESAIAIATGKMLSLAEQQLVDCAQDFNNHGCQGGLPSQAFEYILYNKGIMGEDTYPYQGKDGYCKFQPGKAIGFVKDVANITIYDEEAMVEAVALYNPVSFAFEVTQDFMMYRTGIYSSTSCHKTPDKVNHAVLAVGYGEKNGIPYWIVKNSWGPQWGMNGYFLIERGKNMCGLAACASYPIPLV

Homo sapiens [12] = organism: Homo sapiens; assay: Inhibition of human dopamine receptor 4.7 at 10 uM
[13] = molecular target: Neprilysin (Homo sapiens) (UniProt P08473); assay: Inhibition of human neutral endopeptidase at 10 uM
Sequence of Neprilysin (Homo sapiens) (P08473 whole entry): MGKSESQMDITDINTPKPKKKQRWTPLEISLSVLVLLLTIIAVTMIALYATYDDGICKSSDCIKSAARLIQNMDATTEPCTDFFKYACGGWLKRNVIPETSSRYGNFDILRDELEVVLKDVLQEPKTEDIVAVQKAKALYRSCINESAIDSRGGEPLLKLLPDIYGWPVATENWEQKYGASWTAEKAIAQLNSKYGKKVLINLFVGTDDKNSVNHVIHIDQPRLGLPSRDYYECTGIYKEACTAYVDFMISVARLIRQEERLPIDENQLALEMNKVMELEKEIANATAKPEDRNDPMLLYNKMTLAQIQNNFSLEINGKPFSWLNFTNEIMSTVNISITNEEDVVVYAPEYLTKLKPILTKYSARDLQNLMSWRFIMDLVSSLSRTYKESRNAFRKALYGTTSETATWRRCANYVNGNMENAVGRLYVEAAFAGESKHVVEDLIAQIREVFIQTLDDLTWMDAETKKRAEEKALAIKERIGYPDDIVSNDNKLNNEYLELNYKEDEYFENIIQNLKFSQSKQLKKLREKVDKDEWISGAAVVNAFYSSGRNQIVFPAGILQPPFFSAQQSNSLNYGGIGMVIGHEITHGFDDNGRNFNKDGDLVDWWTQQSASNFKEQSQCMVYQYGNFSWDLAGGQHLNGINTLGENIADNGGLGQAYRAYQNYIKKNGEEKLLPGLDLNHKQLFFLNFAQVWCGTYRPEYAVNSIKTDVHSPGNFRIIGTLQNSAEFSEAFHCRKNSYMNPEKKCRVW

Homo sapiens [14] = organism: Homo sapiens; assay: Inhibition of human nicotinic acetylcholine receptor at 10 uM
[15] = molecular target: Coagulation factor X (Homo sapiens) (UniProt P00742); assay: Inhibition of human factor 10a at 10 uM
Sequence of Coagulation factor X (Homo sapiens) (P00742 41-179 limits assumed): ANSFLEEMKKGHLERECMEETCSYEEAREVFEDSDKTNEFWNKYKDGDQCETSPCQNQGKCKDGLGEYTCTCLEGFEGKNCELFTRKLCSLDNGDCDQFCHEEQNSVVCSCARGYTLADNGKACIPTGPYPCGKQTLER
Sequence of Coagulation factor X (Homo sapiens) (P00742 235-488 limits assumed): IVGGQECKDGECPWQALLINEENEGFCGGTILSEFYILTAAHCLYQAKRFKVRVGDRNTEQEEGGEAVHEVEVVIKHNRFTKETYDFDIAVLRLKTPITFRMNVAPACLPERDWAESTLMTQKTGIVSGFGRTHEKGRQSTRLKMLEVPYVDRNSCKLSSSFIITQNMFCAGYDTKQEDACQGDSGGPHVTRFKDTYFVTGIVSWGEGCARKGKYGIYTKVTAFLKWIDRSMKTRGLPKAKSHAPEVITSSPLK

Chymase (Homo sapiens) = Chymase (Homo sapiens) (UniProt P23946); assay: Inhibition of human chymase at 10 uM
Sequence of Chymase (Homo sapiens) (P23946 whole entry): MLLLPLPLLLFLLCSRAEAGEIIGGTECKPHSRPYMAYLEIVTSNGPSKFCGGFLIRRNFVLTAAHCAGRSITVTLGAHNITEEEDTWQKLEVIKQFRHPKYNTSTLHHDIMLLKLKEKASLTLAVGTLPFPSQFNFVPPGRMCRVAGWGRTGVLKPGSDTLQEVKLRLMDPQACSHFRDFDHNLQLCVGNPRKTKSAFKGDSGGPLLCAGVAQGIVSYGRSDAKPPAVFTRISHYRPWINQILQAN

[16] = molecular target: Neutrophil elastase (Homo sapiens) (UniProt P08246); assay: Inhibition of human elastase, leukocyte at 10 uM
Sequence of Neutrophil elastase (Homo sapiens) (P08246 whole entry): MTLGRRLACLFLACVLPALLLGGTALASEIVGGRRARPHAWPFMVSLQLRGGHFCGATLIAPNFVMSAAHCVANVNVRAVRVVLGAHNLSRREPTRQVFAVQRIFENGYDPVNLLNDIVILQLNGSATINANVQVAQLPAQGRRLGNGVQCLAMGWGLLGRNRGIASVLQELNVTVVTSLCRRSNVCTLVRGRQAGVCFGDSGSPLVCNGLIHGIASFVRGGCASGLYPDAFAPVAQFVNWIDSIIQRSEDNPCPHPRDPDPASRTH

Rattus norvegicus [17] = organism: Rattus norvegicus; assay: Inhibition of rat GABA B receptor at 10 uM
[18] = molecular target: Neprilysin (Rattus norvegicus) (UniProt P07861); assay: Inhibition of rat neutral endopeptidase at 10 uM
[19] = molecular target: Sodium-dependent noradrenaline transporter (Homo sapiens) (UniProt P23975); assay: Inhibition of human norepinephrine transporter at 10 uM
Sequence of Sodium-dependent noradrenaline transporter (Homo sapiens) (P23975 whole entry): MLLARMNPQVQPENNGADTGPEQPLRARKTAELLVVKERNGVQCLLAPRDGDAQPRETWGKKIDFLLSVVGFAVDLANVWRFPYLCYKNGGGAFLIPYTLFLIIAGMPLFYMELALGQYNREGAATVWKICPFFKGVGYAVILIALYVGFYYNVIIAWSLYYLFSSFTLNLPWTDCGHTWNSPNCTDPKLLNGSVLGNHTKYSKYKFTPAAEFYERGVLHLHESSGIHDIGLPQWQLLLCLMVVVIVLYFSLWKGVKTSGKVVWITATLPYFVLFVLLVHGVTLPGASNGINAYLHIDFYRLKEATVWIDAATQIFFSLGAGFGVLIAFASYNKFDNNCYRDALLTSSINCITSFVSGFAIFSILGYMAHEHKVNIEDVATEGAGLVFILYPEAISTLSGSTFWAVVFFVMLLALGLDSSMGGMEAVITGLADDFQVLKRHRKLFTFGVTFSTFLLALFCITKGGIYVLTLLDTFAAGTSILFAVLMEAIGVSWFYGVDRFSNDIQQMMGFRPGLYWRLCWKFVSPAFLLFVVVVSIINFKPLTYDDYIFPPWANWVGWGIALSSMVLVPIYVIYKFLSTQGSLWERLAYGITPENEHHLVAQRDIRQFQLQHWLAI

Rattus norvegicus [20] = organism: Rattus norvegicus; assay: Inhibition of rat potassium channel-A at 10 uM
[21] = Mean retention time in Sprague-Dawley rat at 5 mg/kg, po; format: ADME, organism-based, Sparague-Dawley; set-up: dose 5 mg/kg, route oral; conditions: in vivo
In short: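 Male Sprague-Dawley rats (275-300 g), fasted overnight with 10% dextrose water. Single oral dose in 0.5% Methocel/0.3% Tween 80 at 10 ml/kg. Carotid-cannula blood taken 0-8 h, with plasma from 3 rats pooled per time point. Solid-phase extraction, then LC-MS/MS at m/z 869.3 (LOQ 10 nM). Noncompartmental analysis.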

[22] = molecular target: D(1A) dopamine receptor (Homo sapiens) (UniProt P21728); assay: Inhibition of human dopamine receptor 1 at 10 uM
Sequence of D(1A) dopamine receptor (Homo sapiens) (P21728 whole entry): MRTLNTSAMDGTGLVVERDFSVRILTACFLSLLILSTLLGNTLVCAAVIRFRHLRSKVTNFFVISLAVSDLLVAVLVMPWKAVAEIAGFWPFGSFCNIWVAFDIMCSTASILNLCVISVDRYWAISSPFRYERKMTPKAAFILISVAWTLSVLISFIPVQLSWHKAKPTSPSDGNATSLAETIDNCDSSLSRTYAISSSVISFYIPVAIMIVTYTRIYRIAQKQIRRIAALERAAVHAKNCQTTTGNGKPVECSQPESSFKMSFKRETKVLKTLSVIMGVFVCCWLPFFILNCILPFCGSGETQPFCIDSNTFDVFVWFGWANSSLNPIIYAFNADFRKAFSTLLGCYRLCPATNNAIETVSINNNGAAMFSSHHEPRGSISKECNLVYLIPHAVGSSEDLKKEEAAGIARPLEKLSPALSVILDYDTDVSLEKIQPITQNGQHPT

[23] = molecular target: Neprilysin (Homo sapiens) (UniProt P08473); assay: Inhibition of human neutral endopeptidase from HUV-EC-C cells at 10 uM by fluorimetry
[24] = Tmax in dog at 5 mg/kg, po; format: ADME, organism-based, Canis lupus familiaris; set-up: dose 5 mg/kg, route oral; conditions: in vivo
In short: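 Fasted male beagle dogs (9.8-13.8 kg) given a single oral dose in 0.5% Methocel/0.3% Tween 80. Plasma taken by solid-phase extraction and measured by LC-MS/MS at m/z 869.3 (LOQ 50 nM). Noncompartmental analysis. Mean ± SE for three males.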

Sequence of 5-hydroxytryptamine receptor 2A (Rattus norvegicus) (P14842 whole entry): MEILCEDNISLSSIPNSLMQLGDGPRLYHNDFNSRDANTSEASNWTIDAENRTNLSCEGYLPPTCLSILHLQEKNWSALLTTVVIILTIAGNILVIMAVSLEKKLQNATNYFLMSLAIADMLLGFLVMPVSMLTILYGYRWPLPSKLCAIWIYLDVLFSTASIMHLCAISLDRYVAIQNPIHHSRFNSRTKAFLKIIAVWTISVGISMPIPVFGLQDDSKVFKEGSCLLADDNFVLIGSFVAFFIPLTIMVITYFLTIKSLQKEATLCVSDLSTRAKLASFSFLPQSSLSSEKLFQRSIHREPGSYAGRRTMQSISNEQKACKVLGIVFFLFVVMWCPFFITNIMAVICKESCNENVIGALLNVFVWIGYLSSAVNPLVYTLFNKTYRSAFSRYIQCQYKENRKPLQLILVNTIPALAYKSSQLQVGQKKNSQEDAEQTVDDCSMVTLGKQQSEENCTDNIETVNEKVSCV

Q: With C=C[C@@H]1C[C@]1(NC(=O)[C@@H]1C[C@@H](Oc2cc(-c3csc(NC(=O)C(C)C)n3)nc3c(Br)c(OC)ccc23)CN1C(=O)[C@@H](NC(=O)OC1CCCC1)C(C)(C)C)C(=O)O as the molecule, how does the inhibition [1] read?
A: 7%

Q: And the AUC [2]?
A: 8.3 µM·h

Q: And the inhibition [3]?
A: 3%

Q: What about the inhibition [4] of the same molecule?
A: 5%

Q: What about the inhibition (Caspase-6 (Homo sapiens)) of the same molecule?
A: 28%

Q: And the inhibition (Homo sapiens [5])?
A: 0%

Q: What about the inhibition [6] of the same molecule?
A: 18%

Q: What about the inhibition (Rattus norvegicus [7]) of the same molecule?
A: 28%

Q: What about the inhibition [8] of the same molecule?
A: 11%

Q: And the inhibition (Rattus norvegicus [9])?
A: 12%

Q: What about the inhibition [10] of the same molecule?
A: 38%

Q: What about the inhibition [11] of the same molecule?
A: 21%

Q: And the inhibition (Homo sapiens [12])?
A: 0%

Q: What about the inhibition [13] of the same molecule?
A: 3%

Q: And the inhibition (Homo sapiens [14])?
A: 22%

Q: And the inhibition [15]?
A: 5%

Q: What about the inhibition (Chymase (Homo sapiens)) of the same molecule?
A: 11%

Q: And the inhibition [16]?
A: 3%

Q: What about the inhibition (Rattus norvegicus [17]) of the same molecule?
A: 9%

Q: And the inhibition [18]?
A: 11%

Q: What about the inhibition [19] of the same molecule?
A: 20%

Q: What about the inhibition (Rattus norvegicus [20]) of the same molecule?
A: 10%

Q: And the MRT [21]?
A: 3.18 h

Q: And the inhibition [22]?
A: 14%

Q: What about the inhibition [23] of the same molecule?
A: 14%

Q: And the Tmax [24]?
A: 0.83 h
